Screens as filed in PubChem.
Shown are actives, neighbours in structure and some others; about 4% of the full set was active somewhere.
MDM2 E3 inh – blocks human Mdm2 ubiquitin ligase activity; 210,000 compounds, 0.11% hits; cell-based MDM2 ubiquitination luciferase reporter, 2 h; 0 = plate control, 100 = twice control, blank-subtracted; signal enhancement, % at 5 µM; Q00987;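 active means signal enhancement of 30% or more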;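 further: luminescence tracks abundance of the self-degrading MDM2-luciferase fusion protein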
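Assay system: mammalian cells stably expressing self-ubiquitinating, self-degrading MDM2 E3–luciferase fusion. Quantity: 2000 cells in each well. Medium: DMEM culture medium. Compound dosing: single-point 5 µM. Timing: cell settling 4 h, compound treatment 2 h, both 37 °C. Technique: luciferase luminescence. Read-out basis: percent signal gain over controls, blank-subtracted. Benchmarks: plate controls and plate blanks.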
S1P3 antagonist – antagonists of human S1P3 receptor; Q99500; CHO S1P3 NFAT-BLA reporter, FRET fluorescence, antagonist mode; inhibition, % at 4.98 µM; 170,000 compounds, 0.27% hits; AID 485;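 active means inhibition above the plate cutoff, the mean inhibition of test wells on that plate plus 3 SD, cut at about 28% in these data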;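 further: cells challenged with S1P at its EC80 of 0.8 µM; blue over green emission ratio from cleaved BLA substrate after 4 h stimulation; 0% = S1P-stimulated wells and 100% = unstimulated DMSO-only wells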
Target sequence (Q99500 whole entry, looked up): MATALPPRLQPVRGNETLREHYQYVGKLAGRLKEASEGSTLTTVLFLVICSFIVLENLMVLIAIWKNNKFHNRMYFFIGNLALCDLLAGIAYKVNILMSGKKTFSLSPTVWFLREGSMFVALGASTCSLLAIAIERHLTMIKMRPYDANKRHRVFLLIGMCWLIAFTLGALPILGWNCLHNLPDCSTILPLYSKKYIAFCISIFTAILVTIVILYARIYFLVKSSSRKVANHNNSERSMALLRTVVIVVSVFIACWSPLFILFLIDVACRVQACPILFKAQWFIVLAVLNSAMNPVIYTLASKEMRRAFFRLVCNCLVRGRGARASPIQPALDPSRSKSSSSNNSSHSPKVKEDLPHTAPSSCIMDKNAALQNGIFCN
Hsp70 act – Hsp70 transcriptional activation, primary screen; HeLa Hsp70 promoter luciferase reporter, luminescence; scaled: vehicle 0, proteasome-inhibitor control 100%; activation, % at 10 µM; 200,000 compounds, 0.04% hits;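 active means activation above the mean across all tested compounds plus 3 SD, cutoff set per campaign, cut at about 5.5% in these data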;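 further: 100% = MG132 at 30 µM as the positive control and 0% = DMSO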
CHOP inh – blocks CHOP induction under ER stress. CHO-K1 CHOP-promoter luciferase, tunicamycin-induced, 15-18 h. inhibition, % at 10 µM. 220,000 compounds, 3.8% hits. AID 2732;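 active means compounds that reduced the stress-induced luciferase reporter signal by more than about 70% of percent inhibition, limit read from the data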;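 further: 0% = tunicamycin plus vehicle and 100% = wells without tunicamycin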
CHOP inh conf – confirmation of CHOP induction inhibitors. inhibition, % at 10 µM. CHO-CHOP promoter luciferase reporter, tunicamycin-induced, luminescence. AID 504437. shares compounds with CHOP inh. 2,100 compounds, 45% hits;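 active means mean of three repeat readings of reporter signal inhibition above a set limit, cut at about 70% in these data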;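 further: 0% = tunicamycin plus vehicle and 100% = wells lacking tunicamycin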
Numbers without * were called inactive; / = no result shown.

SMILES | MDM2 E3 inh | S1P3 antagonist | Hsp70 act | CHOP inh | CHOP inh conf
CCOC(=O)/C(=C\c1ccc(OC(F)F)cc1)C1=Nn2c(nnc2-c2ccc(Cl)cc2)SC1 | 7 | 1 | 0 | 107* | 120*
O=C(NNc1ccccc1[N+](=O)[O-])Nc1ccc(Cl)c(Cl)c1 | 2 | -10 | 0 | 101* | 71*
Cc1cnc(NC(=O)c2cc3c(C)nn(Cc4ccccc4Cl)c3s2)s1 | -3 | 14 | 0 | 104* | 9
Cc1cccc(C)c1N1CCN(c2ccc3nnc(C(F)(F)F)n3n2)CC1 | -19 | / | 0 | 106* | 102*
COc1ccc(-c2cc(=O)[nH][nH]2)cc1 | -1 | / | 0 | 25 | /
CC(C)C(=O)Nc1cc(C(F)(F)F)ccc1-n1ccnc1 | -7 | -22 | 0 | -16 | /
O=C(Nn1cnnc1)c1cc2c(s1)CCCCC2 | 2 | -7 | 0 | 10 | /
CCOC(=O)Nc1cc(NC(=O)OCC)c(C)nc1C | -14 | -8 | / | 4 | /
CCOc1ccc(-c2[nH]ncc2Oc2cccc(OC)c2)c(O)c1 | -1 | -52 | 0 | 107* | -7
COc1ccc(CC(=O)Nc2cccc(-c3nnc(-c4ccccc4)o3)c2)cc1OC | -34 | 31 | 0 | / | /
CCOc1ccc(-c2c(=O)n(OCc3ccc([N+](=O)[O-])cc3)c3ccccc3[n+]2[O-])cc1 | -2 | -19 | 0 | 61 | /
COC(=O)N/N=C\c1c(C)[nH]n(-c2ccccc2)c1=O | -15 | -13 | 0 | 60 | /
O=C(Nc1cc(S(=O)(=O)N2CCCCC2)ccc1N1CCCCC1)C1CC1 | / | -10 | / | 18 | /
O=C(N1CCN(c2ccccc2)CC1)C1(c2cccs2)CCOCC1 | -12 | -4 | 0 | -20 | /
O=C(Cn1ncc(Cl)c(Cl)c1=O)N1CCN(Cc2ccccc2)CC1 | 22 | -14 | 1 | 107* | -169
CCOC(=O)/C(=C/c1ccc(OC(=O)c2ccccc2)cc1)C(C)=O | -10 | -1 | 0 | 101* | -30
COc1ccc(C(CCN2CCOCC2)c2c(O)cc(OC)cc2OC)cc1 (configuration not stated) | 6 | / | / | 10 | /
OCCCNc1cc(-c2ccnc(Nc3cccc(Cl)c3)n2)ccn1 | 9 | / | / | 103* | 107*
CC(C)(C)C(=O)NC(=S)NNC(=O)C(c1ccccc1)c1ccccc1 | 3 | 9 | 0 | 106* | 121*
NC(=O)c1ccc[n+](Cc2cccc3ccccc23)c1 | -6 | -4 | 0 | 5 | /
CSc1ccc(N=Nc2c(C)[nH]n(C)c2=O)cc1 | -10 | -1 | / | -6 | /
Cc1cccc(OCC(=O)NCC(=O)N/N=C/c2cc(Br)ccc2OCc2ccccc2)c1 | -9 | -5 | 0 | 67 | /
CCOC(=O)c1c(-c2ccc(C)cc2)csc1NC(=O)C1CC=CCC1C(=O)O (configuration not stated) | -14 | / | 0 | 24 | /
CC(C)(C)c1ccc(-c2n[nH]c(=S)n2C2CCCC2)cc1 | -4 | / | 0 | 107* | 121*
Cc1ccc(C(=O)Oc2oc(-c3ccco3)nc2C=Nc2ccc(Cl)cc2)cc1 | -22 | / | 0 | 101* | 0
SMILES | MDM2 E3 inh | S1P3 antagonist | Hsp70 act | CHOP inh | CHOP inh conf
Cc1ccc(NC(=O)c2cc(C(C)(C)C)nn2Cc2ccccc2)cc1 | -13 | 1 | / | 24 | /
COC(=O)Cn1c2ccc(OC)cc2c2nc3ccccc3nc21 | -2 | 9 | 0 | -6 | /
Nc1nc(-c2ccc(Br)s2)c(Br)s1 | -3 | 5 | 0 | 98* | 11
CNc1ccc(/C=C/C(=O)c2ccc(C)cc2)cc1[N+](=O)[O-] | 1 | 1 | 0 | -29 | /
N=C1S/C(=C\c2cn[nH]c2-c2ccc(F)cc2)C(=O)N1c1ccccc1F | -9 | 8 | 0 | 103* | 43
CN(C)/C=N/N(C)c1ncccc1[N+](=O)[O-] | -8 | 3 | / | -7 | /
O=C(CSc1ccc2nnc(-c3ccc(F)cc3)n2n1)N1CCCc2ccccc21 | -6 | -11 | 0 | 40 | /
Cc1c(-c2nc(N)nc(Nc3ccc(F)cc3)n2)oc2ccccc12 | -6 | 31 | 0 | 106* | 40
CCCCCCc1c(C)nc(-n2[nH]c(C)c(CCO)c2=O)[nH]c1=O | -25 | -21 | 0 | -57 | /
CC(C)(C)c1cc(S(=O)(=O)CCc2ccccn2)cc(C(C)(C)C)c1F | -3 | / | 0 | 97* | 131*
Cc1ccc(CN2C(=O)N/C(=C/c3ccc4c(c3)n(C)c(=O)n4C)C2=O)cc1 | -16 | -8 | 0 | 106* | 55
Cc1cc2cc(C=C(C#N)C#N)c(Cl)nc2cc1C | 3 | 2 | 0 | 97* | 2
CCN1C(=O)C2(C(C(=O)c3cc4ccccc4o3)=C(O)C(=O)N2CCCN2CCOCC2)c2ccccc21 (configuration not stated) | 0 | -19 | / | -8 | /
O=C1c2cccc3c([N+](=O)[O-])ccc(c23)C(=O)N1c1nccs1 | -9 | / | 0 | 110* | 38
Cc1cc(Br)ccc1SCC(=O)OCC(=O)Nc1ccccc1C#N | -14 | -8 | 0 | 0 | /
COCCN(Cc1ccco1)C(=O)Cn1ncc2c(=O)oc3ccccc3c21 | / | -18 | / | -16 | /
CC(=O)c1ccc(NC(=S)NCC(c2ccco2)N2CCCC2)cc1 (configuration not stated) | -14 | 12 | 0 | 3 | /
CC(C)OC(=O)/C(=C/c1ccc(Br)cc1)NC(=O)c1ccco1 | -25 | -3 | -1 | -19 | /
CCc1ccc(OCCNC(=O)c2ccccc2SCc2ccccc2)cc1 | -15 | / | 0 | 99* | 91*
COc1ccc2c(c1)[nH]c(=O)c1sc3ccccc3c12 | -19 | / | 0 | 108* | 56
COc1ccc(/C=C2\SC(=S)N(CCCC(=O)Nc3ccc(O)cc3)C2=O)cc1 | -9 | -7 | / | 99* | 112*
Oc1cccc(C2c3[nH]c4ccccc4c3CCN2Cc2ccc3c(c2)CCO3)c1 (configuration not stated) | 6 | -1 | 0 | 106* | 10
CNCC(O)COc1ccccc1 (configuration not stated) | -3 | / | 0 | 104* | 5
COCCn1c(-c2ccc(OC)cc2)cnc1SCC(=O)Nc1cc(C)on1 | -10 | -13 | 0 | 25 | /
COc1cc(CCCN2C(N)=NC[C@@H]2Cc2ccc(O)cc2)cc(OC)c1OC | -2 | / | / | 6 | /
O=C(Nc1ccc(F)cc1)Nc1ccc(N2CCCC2)c(S(=O)(=O)Nc2ccccc2Cl)c1 | 4 | -6 | 0 | 97* | 91*
Cc1ccc(S(=O)(=O)CC#CCOC(=O)c2ccc([N+](=O)[O-])cc2)cc1 | 1 | / | 0 | 107* | 108*
O=[N+]([O-])c1cccc(-c2nnc(-c3ccc4c(c3)OCO4)o2)c1 | -15 | -1 | 0 | -28 | /
COC(=O)c1ccc(/C=N/NC(=S)NCCN2CCOCC2)cc1 | -10 | -3 | 0 | 10 | /
CCc1ccc(NC(=S)N(Cc2ccc(Cl)cc2)Cc2ccc(C(=O)O)cc2)cc1 | 5 | -5 | 0 | -8 | /
